EP2 modulator – EP2 receptor modulators, cAMP readout, primary screen, cell-based, HTRF cAMP, PGE2 stimulation | EP2-expressing cells, cAMP HTRF FRET, PGE2 co-stimulation | induction, % at 25 µM | hit rate 0.83% among 260,000 | AID 940, 2007;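 active = compounds whose cAMP rise, as percent of the full-agonist control response, exceeds 60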;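 note: rat C6 glioma line stably carrying human EP2 under a CMV promoter; the protocol text gives 20 µM as final concentration; 100% = response of wells given 1 µM PGE2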
NPY2 pot ag – NPY-Y2 potentiators or agonists, primary screen, cell-based; activation, % at 3.6 µM; AID 1359, 2008; cells expressing NPY-Y2, potentiator/agonist read-out; hit rate 0.45% among 220,000; Neuropeptide Y receptor type 2 (Homo sapiens), P49146; in the data active = activation above about 27%;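 note: cells stimulated with NPY near EC25 plus isoproterenol at EC100; 0% = vehicle plus submaximal agonist and 100% = vehicle plus saturating agonist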
Target sequence (P49146 whole entry, looked up): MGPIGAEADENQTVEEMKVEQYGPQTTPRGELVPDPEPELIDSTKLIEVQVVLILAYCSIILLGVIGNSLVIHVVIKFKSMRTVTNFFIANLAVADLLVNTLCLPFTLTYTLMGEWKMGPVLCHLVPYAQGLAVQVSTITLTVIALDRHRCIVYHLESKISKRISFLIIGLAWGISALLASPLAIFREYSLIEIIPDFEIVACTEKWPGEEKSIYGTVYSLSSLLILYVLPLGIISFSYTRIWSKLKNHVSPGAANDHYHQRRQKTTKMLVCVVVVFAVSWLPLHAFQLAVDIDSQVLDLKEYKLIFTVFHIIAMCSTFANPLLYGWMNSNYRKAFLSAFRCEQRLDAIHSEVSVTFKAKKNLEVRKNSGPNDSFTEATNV
NPY-Y1 antag – NPY-Y1 receptor antagonists, primary screen, cell-based | Neuropeptide Y receptor type 1 (Homo sapiens), P25929 | HEK293-CNG Y1 cells, membrane potential fluorescence; NPY at EC95, then isoproterenol | inhibition, % at 3.6 µM | hit rate 1% among 200,000;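 active = inhibition above the campaign mean inhibition of all tested compounds plus 3 SD, cut at about 20% in these data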;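 note: 0% = DMSO wells given NPY plus isoproterenol and 100% = isoproterenol alone without NPY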
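Assay system: HEK293 cells with Y1 receptor plus CNG channel | Probe or stimulus: NPY (25 nM), isoproterenol (1 µM), Ro 20-1724 (25 µM) | Timing: Compound incubation 1 h at room temperature, readout 45 min post-stimulation | Measured by: Membrane-potential fluorescent dye readout | Benchmarks: High control isoproterenol alone, low control NPY with isoproterenol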
NPY-Y2 antag – NPY-Y2 receptor antagonists, primary screen, cell-based; NPY-Y2 expressing cells, antagonist mode; inhibition, % at 2.7 µM; hit rate 0.99% among 140,000; in the data active = inhibition above about 17%;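 note: 0% = vehicle with agonist challenge and 100% = reference antagonist with challenge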
PGE2 EP2 inh – human EP2 receptor antagonists, primary screen, TR-FRET cAMP, C6 glioma cells | inhibition, % at 25 µM | Prostaglandin E2 receptor EP2 subtype (Homo sapiens), P43116 | C6 glioma cells expressing human EP2; cells stimulated with saturating PGE2 | AID 1422, 2008 | hit rate 0.52% among 260,000;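 active = percent inhibition above 40 after rounding to a whole number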;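 note: rat C6 glioma host cells with rolipram phosphodiesterase inhibitor present; the protocol text gives 20 µM as final concentration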
NPY-Y1 PAM-ag – NPY-Y1 receptor potentiators or agonists, primary screen, cell-based. NPY-Y1 expressing cells, potentiator/agonist activation. activation, % at 3.6 µM. hit rate 0.37% among 220,000; in the data active = activation above about 33%, passing the limit was not always enough;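 note: cells stimulated with NPY at EC10 then isoproterenol at EC100; 0% = low agonist plus stimulus and 100% = saturating agonist plus stimulus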
Active calls of the source: *. Compounds with a hit are over-represented: about 2.8% of the library has one in this group of screens.

For Cc1ccc(S(=O)(=O)N2CCC(C(=O)O)(c3ccccc3)CC2)cc1 the results were EP2 modulator 19 and PGE2 EP2 inh 43*.
For COC(=O)c1sc(NC(=O)COc2cc(C)ccc2C(C)C)c(C#N)c1C the results were EP2 modulator -33 and PGE2 EP2 inh 11.
`CC(=O)NNC(=O)CCCN1C(=O)/C(=C/c2ccc3c(c2)OCO3)SC1=S` gave EP2 modulator -135 and PGE2 EP2 inh 15.
For CC(C)(C)C(=O)N1CCCc2cc(C(O)CN3CCCC3)ccc21 (configuration not stated) the results were EP2 modulator -32 and PGE2 EP2 inh 6.
`O=C(Nc1ccccc1-c1ccccc1)c1ccc(Cl)c([N+](=O)[O-])c1` gave EP2 modulator -6, NPY2 pot ag 29*, NPY-Y1 antag -9, NPY-Y2 antag 0, PGE2 EP2 inh 0 and NPY-Y1 PAM-ag 71*.
`CC(C)(C)c1ccc2c(c1)OCC(C(=O)N1CCC(c3ccncc3)CC1)O2` (configuration not stated) gave EP2 modulator -69.
`CC(C)Cn1cnc2c(Sc3c([N+](=O)[O-])ncn3C)nc(N)nc21` gave EP2 modulator 12 and PGE2 EP2 inh 8.
Screening CCCCC(C)(O)C/C=C/[C@H]1[C@H](O)CC(=O)[C@@H]1CCCCCCC(=O)OC (some centres not stated) returned EP2 modulator 97*, NPY2 pot ag -6, NPY-Y1 antag 106*, NPY-Y2 antag 93*, PGE2 EP2 inh 10 and NPY-Y1 PAM-ag -95.
For O=C(NC1CCCCC1)N(Cc1cc2cc3c(cc2[nH]c1=O)OCO3)C1CCCCC1 the results were EP2 modulator -4 and PGE2 EP2 inh 4.
Cn1cc(-c2ccccc2C(N)=O)c(=O)c2cc(Cl)ccc21 was read as EP2 modulator 3, NPY2 pot ag -12, NPY-Y1 antag 2, PGE2 EP2 inh 2 and NPY-Y1 PAM-ag 1.
Screening O=C(CN1C(=O)NC2(CCCC2)C1=O)Nc1ccc(S(=O)(=O)N2CCOCC2)cc1 returned EP2 modulator 61*, NPY2 pot ag -12, NPY-Y1 antag 0, PGE2 EP2 inh 4 and NPY-Y1 PAM-ag -2.
Screening CC(=O)c1ccc(S(=O)(=O)N2CCCCCC2)cc1 returned EP2 modulator -27 and PGE2 EP2 inh 94*.
`Cc1cccc(-c2n[nH]c(=S)o2)c1` gave EP2 modulator 36 and PGE2 EP2 inh 41*.
`COc1ccc(NC(=O)N(C2CCCCC2)C(C)c2ccco2)c(OC)c1` (configuration not stated) gave EP2 modulator 61*, NPY2 pot ag -7, NPY-Y1 antag 10, NPY-Y2 antag 10, PGE2 EP2 inh 7 and NPY-Y1 PAM-ag -1.
Screening CCC(=O)N1CCN(c2ccc(NC(=O)C(C)(C)C)cc2)CC1 returned EP2 modulator 10 and PGE2 EP2 inh 12.
Screening CNCc1ccccc1Sc1cccc(O)c1 returned EP2 modulator 7, NPY2 pot ag 11, NPY-Y1 antag -6, NPY-Y2 antag 4, PGE2 EP2 inh 7 and NPY-Y1 PAM-ag -20.
COc1ccc(N2CC(O)=C(c3nc(-c4ccc(Br)cc4)cs3)C2=N)cc1 was read as EP2 modulator -32, NPY2 pot ag 2, NPY-Y1 antag -2, PGE2 EP2 inh 48* and NPY-Y1 PAM-ag -9.
Screening CCC(=O)Nc1cccc(NC(=O)c2ccc([N+](=O)[O-])o2)c1 returned EP2 modulator -101 and PGE2 EP2 inh 98*.
CCOC(=O)c1c(NC(=O)Nc2ccccc2)sc(C)c1C was read as EP2 modulator 62*, NPY2 pot ag -25, NPY-Y1 antag 8, NPY-Y2 antag -3, PGE2 EP2 inh 10 and NPY-Y1 PAM-ag -11.
Screening CCOC(=O)Cc1csc(NC(=O)CSc2nnc3c(C)cc4ccc(OC)cc4n23)n1 returned EP2 modulator -18 and PGE2 EP2 inh 11.
